Source: PubChem (several laboratories)
Shown are actives, neighbours in structure and some others; about 3.9% of the full set was active somewhere.
FXN GAA850 act: increases GAA850 frataxin promoter reporter activity. activation, % at 6 µM. HEK293 lucGAA850 FXN promoter luciferase reporter, 24 h; percent of 10 µM SAHA response. 360,000 compounds, 0.56% hits;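 active = activation above the average of all compounds screened plus 3 SD, cutoff fixed separately per campaign, cut at about 7.5% in these data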;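 also: 0% = DMSO wells and 100% = 10 µM SAHA wells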
ABCB6 inh MLPCN: inhibitors of human ABC transporter ABCB6; Q9NP58; K562-ABCB6 porphyrin accumulation, flow cytometry, 1 h; stronger effect = lower value; fluorescence ratio to DMSO, % at 10 µM; 360,000 compounds, 0.19% hits; AID 602162;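 active = fluorescence ratio to DMSO below 75%, the collection mean minus 3 SD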;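 also: signal is porphyrin accumulated inside mitochondria; 100% equals median channel fluorescence of DMSO control wells; lower ratio means ABCB6 inhibition with less porphyrin fluorescence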
SR-BI DiI inh: inhibitors of mouse SR-BI mediated HDL lipid uptake | 320,000 compounds, 0.96% hits | ldlA[mSR-BI] CHO cells, DiI-HDL uptake fluorescence, 3 h | inhibition, % at 12.5 µM;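 active = mean replicate inhibition of at least 70% and a set share of replicates each scoring 70 or more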;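 also: 0% = median of neutral control wells and 100% = median of positive control wells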
HIF act: HIF pathway transcriptional activation | 300,000 compounds, 0.32% hits | U2OS HRE-luciferase reporter, luminescence; normalized: DMSO 0%, desferrioxamine 100% | activation, % at 7.5 µM (by protocol);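 active = mean activation of at least 10% of the iron chelator positive control signal, with at least half of replicates also reaching 10%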
AHR activator: human AHR activation. 320,000 compounds, 2.5% hits. AID 2796. activation, % at 5 µM. AHR-responsive luciferase reporter cells, luminescence; in the data active = activation above about 47%;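 also: 0% = vehicle wells and 100% = reference agonist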
SR-BI DiI-HDL act: SR-BI HDL lipid transfer activation | CHO ldlA[mSR-BI] cells, DiI-HDL uptake fluorescence, 3 h; 100 = double the neutral-control signal | activation, % at 12.5 µM | 320,000 compounds, 0.096% hits | AID 504775;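 active = mean replicate activation of at least 60% and every replicate at or above 60%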;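 also: 0% = median plate neutral-control signal and 100% = twice that signal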
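Material: SR-BI-overexpressing, LDLR-lacking CHO cells; schedule: compound exposure 3 h, 37 °C; reagent: DiI-labelled HDL at 10 µg/mL final; technique: bottom-read fluorescence, 550/595 nm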
AHR act cf: confirmation of human aryl hydrocarbon receptor activators | human cells, AHR-responsive luciferase reporter, luminescence | activation, % at 9 µM | shares compounds with AHR activator | 2,300 compounds, 87% hits; in the data active = activation above about 49%;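 also: HepG2 hepatoma cells carrying a DRE-driven firefly luciferase reporter; 0% = vehicle wells and 100% = reference agonist wells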
PXR counter: activates human PXR in AHR activator counter-screen; shares compounds with AHR activator; cell-based PXR reporter, luciferase luminescence; activation, % at 11.6 µM; 2,300 compounds, 88% hits; in the data active = activation above about 11%;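 also: human hepatoma DPX-2 cells expressing full-length human PXR; 0% = DMSO and 100% = reference agonist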
Target sequence (O75469 whole entry, looked up): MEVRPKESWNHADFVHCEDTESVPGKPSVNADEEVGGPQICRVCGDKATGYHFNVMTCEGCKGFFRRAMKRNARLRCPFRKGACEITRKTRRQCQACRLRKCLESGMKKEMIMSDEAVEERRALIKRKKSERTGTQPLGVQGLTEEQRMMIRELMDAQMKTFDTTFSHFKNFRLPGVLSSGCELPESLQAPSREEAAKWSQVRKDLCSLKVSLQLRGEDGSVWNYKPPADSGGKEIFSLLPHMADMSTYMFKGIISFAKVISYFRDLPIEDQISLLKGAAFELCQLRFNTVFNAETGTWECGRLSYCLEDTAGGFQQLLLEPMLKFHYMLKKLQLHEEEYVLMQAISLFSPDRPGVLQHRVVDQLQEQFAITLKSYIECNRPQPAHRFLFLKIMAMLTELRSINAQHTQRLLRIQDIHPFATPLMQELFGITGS
* = called active by the depositor; . = no result given.

SMILES | FXN GAA850 act | ABCB6 inh MLPCN | SR-BI DiI inh | HIF act | AHR activator | SR-BI DiI-HDL act | AHR act cf | PXR counter
COc1cc(NC(=O)c2ccccc2)c(OC)cc1NC(C)=O | 0.8 | 96.0 | 13.9 | -0.1 | 85.7* | -13.9 | 113.1* | 10.8*
CC1CN(C(=O)c2cc(F)c(F)cc2Cl)CC(C)O1 (centres undefined) | 0.2 | 100.0 | -20.5 | 0.2 | 3.3 | 20.5 | . | .
COc1cccc(C#Cc2c(C=O)n(C)c3ccccc23)c1 | -2.1 | 106.0 | 57.0 | . | 110.4* | -57.0 | 130.4* | 43.2*
Cn1ncc(Br)c1C(=O)Nc1ccc(F)cc1F | 0.8 | 95.0 | 8.6 | -0.4 | 84.7* | -8.6 | 79.8* | 17.4*
COc1cccc(/C(O)=C2/C(=O)C(=O)N(CCN3CCOCC3)C2c2cccnc2)c1 (centres undefined) | 0.2 | 92.0 | -13.5 | -0.2 | -0.3 | 13.5 | . | .
O=C(CN1C(=O)NC(c2ccc(F)cc2)C1=O)NC1CCCCC1 (centres undefined) | 1.3 | 99.0 | -3.8 | . | 0.5 | 3.8 | . | .
Cc1cc(=O)oc2cc(OCCCC[n+]3ccccc3)ccc12 | 0.1 | 98.0 | 16.3 | 0.6 | 1.8 | -16.3 | . | .
Nc1c(Cl)c(Cl)nc(C(=O)N/N=C/c2cccnc2)c1Cl | 1.6 | 96.0 | . | 0.4 | 85.7* | . | 77.7* | 39.5*
C/C(=N\NC(=O)c1c[nH]c2ccccc12)c1ccc(C)s1 | 6.6 | 101.0 | 4.2 | 2.1 | 91.7* | -4.2 | 125.7* | 59.4*
Nc1ccc(Br)c2c1C(=O)c1ccccc1C2=O | . | . | . | 0.3 | 95.3* | . | 57.8* | 16.4*
CC(C)c1ccc(S(=O)(=O)/N=C2\C=C(NS(=O)(=O)c3ccccc3)C(=O)c3ccccc32)cc1 | 0.0 | 99.0 | -3.1 | 0.3 | 83.4* | 3.1 | 20.4 | 130.3*
O=C(CNC(=O)c1ccccc1)N/N=C/c1cn[nH]c1-c1ccccc1 | 1.2 | 98.0 | 15.7 | -0.1 | 145.9* | -15.7 | 92.5* | 20.1*
COC(=O)/C(=C(O)\C=C\c1ccccc1[N+](=O)[O-])c1nc2ccccc2[nH]1 | -2.1 | 100.0 | 88.8* | 0.8 | 92.2* | -88.8 | 113.1* | 46.6*
COc1ccc(-c2nc(C#N)c(NCc3ccc(C)cc3)o2)cc1OC | 6.8 | 115.0 | 22.4 | 0.4 | 12.7 | -22.4 | . | .
Cc1ccc(N/N=C(\C#N)C(=N)N2CCOCC2)cc1 | 5.2 | 89.0 | 8.8 | 1.7 | 122.7* | -8.8 | 115.3* | 16.5*
CSc1nc2[nH]c3c(c2c2nnnn12)CCCC3 | 2.3 | 96.0 | -7.4 | 0.2 | 115.6* | 7.4 | 106.9* | 44.3*
Cc1sc2nc(-c3ccccn3)[nH]c(=O)c2c1-c1ccccc1 | 1.5 | 98.0 | 10.9 | . | 25.1 | -10.9 | . | .
COc1cc(CNCCSc2nnnn2C)cc(OC)c1OC | -1.5 | 98.0 | -11.6 | -0.2 | -1.0 | 11.7 | . | .
S=C(Nc1ccc(Cl)cc1)c1nc2ccccc2s1 | 2.7 | 100.0 | 4.9 | 3.8 | 129.6* | -4.9 | 111.7* | 12.9*
O=C(Nc1ccc(F)c(Cl)c1)N1CCCC1 | 2.4 | 95.0 | -13.7 | -0.1 | 0.2 | 13.7 | . | .
Cc1ccc(C(=O)NCCN(C)C)c(C)c1 | 0.2 | 97.0 | -7.2 | -0.1 | 6.2 | 7.2 | . | .
C=CCNc1nc(N)c([N+](=O)[O-])c(Nc2cccc(Cl)c2)n1 | 5.8 | 96.0 | 25.1 | 0.5 | 89.5* | -25.1 | 132.4* | 13.2*
N/C(=N\OC(=O)COc1cc(Cl)c(Cl)cc1Cl)c1ccncc1 | . | . | . | 0.7 | 3.6 | . | . | .
CN(C)c1ccc(NC(=O)CSc2nc(N)c(C(=O)Nc3ccc(N(C)C)cc3)s2)cc1 | 2.8 | 84.0 | 28.9 | -1.8 | 43.2 | -28.9 | . | .
COc1ccc(N2CCN(c3nc(=S)n(-c4ccccc4)c(C)c3C(C)=O)CC2)cc1 | 1.2 | 121.0 | -3.7 | 0.2 | 1.8 | 3.7 | . | .
Fc1ccc2nc3[nH]c4ccccc4c3nc2c1 | 5.5 | 97.0 | 19.7 | 3.4 | 133.8* | -19.7 | 189.2* | 21.1*
